Experiments:
[1] = molecular target: T1, Bifunctional epoxide hydrolase 2 (Homo sapiens, UniProt P34913); test: Inhibition of human recombinant soluble epoxide hydrolase expressed in baculovirus system assessed as appearance of 6-methoxynaphthaldehyde product by fluorescent-based assay
T1 sequence (P34913 whole entry): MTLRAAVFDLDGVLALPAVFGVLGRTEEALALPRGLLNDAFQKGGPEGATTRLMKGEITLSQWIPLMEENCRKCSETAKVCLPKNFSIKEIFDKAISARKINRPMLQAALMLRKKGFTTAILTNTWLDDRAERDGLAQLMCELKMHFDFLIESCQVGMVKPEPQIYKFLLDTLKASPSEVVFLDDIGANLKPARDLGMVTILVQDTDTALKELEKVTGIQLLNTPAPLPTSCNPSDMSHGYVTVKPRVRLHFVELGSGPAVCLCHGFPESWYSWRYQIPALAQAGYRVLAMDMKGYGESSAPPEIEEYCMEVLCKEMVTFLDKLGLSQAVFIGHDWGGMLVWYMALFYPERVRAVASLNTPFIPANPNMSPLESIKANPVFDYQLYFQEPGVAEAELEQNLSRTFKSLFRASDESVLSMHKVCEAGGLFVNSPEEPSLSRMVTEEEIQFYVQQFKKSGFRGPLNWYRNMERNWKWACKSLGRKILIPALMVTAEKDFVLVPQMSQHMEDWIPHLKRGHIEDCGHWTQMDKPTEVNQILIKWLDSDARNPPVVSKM

[2] = Vasorelaxant activity against U46619-induced contraction in bovine coronary artery ring at 10 uM treated after U46619 challenge; type: functional, Bos taurus; design: scale not given: the % may be the effect or the level left
[3] = Vasorelaxant activity against U46619-induced contraction in bovine coronary artery ring treated after U46619 challenge; type: functional, tissue-based; conditions: Bos taurus
How it was run: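 Bioassay run 3-5 times (n = 3-5); reported values are means, ±10% SD.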

[4] = Vasorelaxant activity against U46619-induced contraction in bovine coronary artery ring at 10 uM treated after U46619 challenge; design: scale not given: the % may be the effect or the level left

SMILES	IC50 [1] [µM]	EC50 ([3]; read-out: EC50) [µM]	EC50 ([3]; read-out: ED50 (the source's name)) [µM]	Activity [2] [%]	Activity [4] [%]
CCCCCCN(C)C(=O)CCCC/C=C\CCCCCCC(=O)O	13.9	> 10	–	12	–
CCCCCNC(=S)NCCCC/C=C\CCCCCCC(=O)O	0.77	1.5	–	99	–
CCCCCNC(=O)NCCCCCCC/C=C\CCCC(=O)O	0.793	5.6	–	66	–
CCCCCNC(=O)NCCCCC#CCCC(=O)O	8.11	> 10	–	46	–
CCCCN(C)C(=O)C(=O)N(C)CCCC/C=C\CCCCCCC(=O)O	17.6	4.4	–	70	–
CCCCCNC(=O)NCCCC/C=C\CCCCCCC(=O)O	0.046	7.5	–	63	–
CCCCCC1CN=C(CCCC/C=C\CCCCCCC(=O)OC)O1 (stereo unspecified)	0.688	> 10	–	33	–
CCCCCCC(=O)N(C)CCCC/C=C\CCCCCCC(=O)O	11.2	4.3	–	64.5	–
CCCCCNC(=O)NCCCC/C=C/CCCCCCC(=O)O	0.0485	> 10	–	29	–
CCCCCCC(=O)N(CCCC/C=C\CCCCCCC(=O)O)C(C)C	19	1.7	–	100	–
CCNC(=O)NCCCC/C=C\CCCCCCCCCC(=O)O	2.6	> 10	–	50	–
CCCCCCC(=O)NCCCC/C=C\CCCCCCC(=O)O	0.079	6.1	–	64.5	–
CCCCCCNC(=O)CCCC/C=C\CCCCCCC(=O)O	0.066	4.9	–	74	–
CCCCCc1cn(CCCC/C=C\CCCCCCC(=O)[O-])nn1.[Na+]	17.8	6.2	–	65	–
CCCCCN(C)C(=O)N(C)CCCCCCCC#CCCCC(=O)O	11.1	2.3	–	77.5	–
CCCCCOC(=O)NCCCC/C=C\CCCCCCC(=O)O	2.83	8.3	–	64	–

Now from value to molecule, other results behind:

IC50 [1] [µM]	EC50 ([3]; read-out: EC50) [µM]	EC50 ([3]; read-out: ED50 (the source's name)) [µM]	SMILES	Activity [2] [%]	Activity [4] [%]
8.48	3.2	–	CCCCCN(C)C(=O)N(C)CCCC/C=C\CCCCCCC(=O)O	83	–
0.272	5.7	–	CCCCCCC(=O)NCCCCCCCC#CCCCC(=O)O	69	–
0.043	3.1	–	CCCCCNC(=O)NCCCCC#CCCCCCCC(=O)O	62	–
1.36	> 10	–	CCCCCNC(=O)NCCCC/C=C\CCC(=O)O	16	–
0.152	4.6	–	CCCCNC(=O)NCCCCC/C=C\CCCCCCC(=O)OC	84	–
3.48	9.3	–	CCCCCNC(=O)OCCCC/C=C\CCCCCCC(=O)O	53	–
7.15	> 10	–	CCCCCc1ccc(CCCC/C=C\CCCCCCC(=O)O)o1	11	–
58.7	1.7	–	CCCCNC(=O)C(=O)NCCCC/C=C\CCCCCCC(=O)O	89	–
0.016	3.5	–	CCCCCCNC(=O)NCCC/C=C\CCCCCCC(=O)O	86	–
1.37	3.7	–	CCCCCNC(=O)NOCCC/C=C\CCCCCCC(=O)O	87	–
0.0715	7.6	–	CCCCCNC(=O)N(C)CCCC/C=C\CCCCCCC(=O)O	59	–
1.45	3.2	–	CCCCCN(C)C(=O)NCCCC/C=C\CCCCCCC(=O)O	88	–
–	–	2.2	CCCCC[C@@H]1O[C@@H]1C/C=C\C/C=C\C/C=C\CCCC(=O)O (relative stereo)	–	85
